One data set relates to MRC5. Put plainly: In vitro antiviral activity against Human cytomegalovirus (HCMV)strain AD169 in MRC-5 lung fibroblasts using a DNA-hybridization assay. The class given is functional, cell-based. In a few lines:
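HCMV strain AD169 grown in MRC-5 human lung fibroblasts; viral DNA read out by DNA hybridization. Each drug concentration tested in triplicate. IC50 derived by probit linear regression, and reported values span 7 to 12 independent experiments with standard errors.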

Data set [1] is described as follows: In vitro toxicity against colony forming unit granulocyte macrophage (CFU-GM). It counts as cell-based. The note with it: human.
Data set [2] can be described thus: In vitro toxicity against burst forming unit erythroid (BFU-E). The following applies: human, burst forming unit erythroid (BFU-E) progenitor cells.
For another data set, the system named is MOLT-4. As to the kind of experiment: The compound is evaluated for toxicity in MOLT-4 cells. It counts as cell-based. The following applies: Homo sapiens.
In a further data set the test system is CCRF-CEM. Put plainly: The compound is evaluated for toxicity in CEM cells. It counts as cell-based. The following applies: Homo sapiens.
The subject of another data set is IM-9. Put plainly: The compound is evaluated for toxicity in IM-9 cells. It counts as cell-based. The following applies: Homo sapiens.

The source of these data is ChEMBL document CHEMBL1127652, “An enantiospecific synthesis of the human cytomegalovirus antiviral agent [(R)-3-((2-amino-1,6-dihydro-6-oxo-9H-purin-9-yl)methoxy)-4- hydroxybutyl]phosphonic acid” (J Med Chem, 1994).

`Nc1nc2c(ncn2COC(CO)CO)c(=O)[nH]1` [GANCICLOVIR]: the IC50 is 1.7 µM in the data set with MRC5, 19 µM in data set [1] and 29 µM in data set [2].
With `CCOP(=O)(O)CC[C@H](CO)OCn1cnc2c(O)nc(N)nc21`, in the data set with MRC5, 6.8 µM corresponded to half-maximal inhibition (IC50).
Consider `Nc1nc2c(ncn2CO[C@@H](CO)CCP(=O)(O)O)c(=O)[nH]1`, for which the half-maximal inhibitory concentration (IC50) is 1.7 µM with MRC5; 96 µM in data set [1]; 126 µM in data set [2]; above 100 µM with MOLT-4; above 100 µM in the data set on CCRF-CEM; above 100 µM in the data set on IM-9.
`Nc1nc(O)c2ncn(COC(CO)CCP(=O)(O)O)c2n1` (stereo not drawn): the IC50 in the data set on MRC5 came to 5.6 µM; in data set [1], 280 µM; in data set [2], 200 µM.

In general, IC50 refers to the midpoint of a concentration-inhibition curve.
